The values that follow come from ChEMBL document CHEMBL1151788, “Synthesis and biological activity of 1-methyl-tryptophan-tirapazamine hybrids as hypoxia-targeting indoleamine 2,3-dioxygenase inhibitors” (Bioorg Med Chem, 2008).

The target in experiment [1] is Indoleamine 2,3-dioxygenase 1 (Homo sapiens, UniProt P14902). As to the kind of experiment: Inhibition of indoleamine 2,3-dioxygenase in aerobic condition.
Experiment [2] is described as follows: Cytotoxicity against mouse EMT6/KU cells in aerobic condition for 5 hrs measured after 7 to 10 days. The format is functional, cell-based. Summed up:
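Late-log cells were plated at 10^3, 5×10^2 or 2×10^2 per dish and grown 24 h. Drug in DMSO diluted in medium was then given in a CO2 incubator at 37 °C for 5 h. After washout, colonies grew 7–10 days and were methanol-fixed, Giemsa-stained and counted.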

The nature of experiment [3]: Cytotoxicity against mouse EMT6/KU cells in hypoxic condition for 5 hrs measured after 7 to 10 days. The format is functional, cell-based. Summed up: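 Drug medium (DMSO stock diluted in medium) was added and the cells were held 5 h at 37 °C in a hypoxic chamber flushed with 5% CO2/95% N2. After drug removal, colonies grew 7–10 days, then were methanol-fixed, Giemsa-stained and counted for surviving fraction.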

Experiment [4] in a line: Hypoxic cytotoxicity ratio of IC50 for mouse EMT6/KU cells in aerobic condition to IC50 for mouse EMT6/KU cells in hypoxic condition. The format is functional. Summed up:
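IC50 values came from clonogenic survival of EMT6/KU cells after 5 h drug exposure at 37 °C, either aerobic (CO2 incubator) or hypoxic (5% CO2/95% N2 chamber), with Giemsa-stained colonies counted after 7–10 days. The ratio is IC50(aerobic)/IC50(hypoxic).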

Activity calls are given as the source filed them. The rule behind the calls is not given here.

Broadly, the IC50 is the concentration that inhibits the measured activity by half. A higher IC50 goes with lower potency. For `Nc1nc2ccccc2[n+]([O-])n1`, in experiment [1], the outcome was inactive. Besides, the half-maximal inhibitory concentration (IC50) was more than 80 µM in experiment [2] and more than 40 µM in experiment [3].
In the case of `O=C(NCCCCNc1nc2ccccc2[n+]([O-])n1)C(F)(F)F`, in experiment [1], the outcome was inactive.
Usually Ki stands for a measure of affinity in units of concentration, obtained from inhibition or displacement. The compound `Cn1cc(C[C@H](NC(=O)OC(C)(C)C)C(=O)NCCCCNc2n[n+]([O-])c3ccccc3[n+]2[O-])c2ccccc21` showed a Ki in experiment [1] of 367 µM. For the same compound, the half-maximal inhibitory concentration (IC50) in experiment [2] was more than 40 µM; in experiment [3], 8 µM. Further, the “Ratio IC50” value in experiment [4] is more than 5.
`O=C(NCCCCCNc1nc2ccccc2[n+]([O-])n1)C(F)(F)F`: the outcome in experiment [1] was inactive.
Compound `Cn1cc(C[C@H](NC(=O)OC(C)(C)C)C(=O)NCCCCCNc2n[n+]([O-])c3ccccc3[n+]2[O-])c2ccccc21` yielded a Ki in experiment [1] of 197 µM. Also, the 50% inhibitory concentration (IC50) was found to be 35 µM in experiment [2] and 7.1 µM in experiment [3]. The “Ratio IC50” value in experiment [4] stood at 4.9.
As for `Cn1cc(C[C@H](NC(=O)OC(C)(C)C)C(=O)O)c2ccccc21`, in experiment [1], the result was inactive.
With `Cn1cc(C[C@H](NC(=O)OC(C)(C)C)C(=O)NCCCCNc2nc3ccccc3[n+]([O-])n2)c2ccccc21`, affinity in experiment [1] was put at a Ki of 87.1 µM. In addition, the 50% inhibitory concentration (IC50) worked out at 36 µM in experiment [2] and 33 µM in experiment [3]. For the same compound, the “Ratio IC50” value in experiment [4] amounted to 1.1.
For `O=C(NCCCCNc1n[n+]([O-])c2ccccc2[n+]1[O-])C(F)(F)F`, in experiment [1], the result was inactive.
Take `O=C(NCCCCCNc1n[n+]([O-])c2ccccc2[n+]1[O-])C(F)(F)F`: the outcome in experiment [1] was inactive.
In experiment [1], `Cn1cc(C[C@H](NC(=O)OC(C)(C)C)C(=O)NCCCCCNc2nc3ccccc3[n+]([O-])n2)c2ccccc21` yielded a Ki of 76.3 µM. For the same compound, the IC50 amounted to 42 µM in experiment [2] and 33 µM in experiment [3]. In addition, in experiment [4], the “Ratio IC50” value is 1.3.
Turning to `Nc1n[n+]([O-])c2ccccc2[n+]1[O-]` [TIRAPAZAMINE], the result in experiment [1] was inactive. Further, the figures for the IC50 in experiment [2] and in experiment [3] were 38 µM and 12 µM, respectively. Besides, the “Ratio IC50” value in experiment [4] worked out at 3.2.
